Laboratory results published in ChEMBL document CHEMBL2040808, “Design, synthesis, and in vitro activity of novel 2'-O-substituted 15-membered azalides” (J Med Chem, 2012).
In brackets after ≈: the same amount, converted by molar mass.

Key:
Plasmodium falciparum [1] = assay: Antimalarial activity against chloroquine-sensitive Plasmodium falciparum 3D7A infected in type A rhesus-positive human erythrocytes assessed as [3H]hypoxanthine incorporation after 48 hrs by scintillation counting; type: functional, organism-based
Outline: (§1)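 Modified semiautomated microdilution: compounds dissolved in DMSO, diluted in RPMI 1640 with 10% v/v human plasma, serial 1:2 dilutions in triplicate. Infected erythrocytes at 3% hematocrit, 0.25−0.55% parasitemia. [3H]hypoxanthine at 12.5−16 μCi/mL final. Incubated 48 h, 37 °C, in 5% O2/3% CO2/92% N2. Harvested on fiberglass strips, scintillation counted. IC50 by nonlinear regression of concentration−response curves.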

Plasmodium falciparum [2] = assay: Antimalarial activity against chloroquine-resistant Plasmodium falciparum W2 infected in type A rhesus-positive human erythrocytes assessed as [3H]hypoxanthine incorporation after 48 hrs by scintillation counting; type: functional, organism-based; outline: as §1
Plasmodium falciparum [3] = assay: Ratio of IC50 for azithromycin to compound IC50 for chloroquine-sensitive Plasmodium falciparum 3D7A infected in type A rhesus-positive human erythrocytes assessed as [3H]hypoxanthine incorporation after 48 hrs by scintillation counting; type: functional
Plasmodium falciparum [4] = assay: Ratio of IC50 for azithromycin to compound IC50 for chloroquine-resistant Plasmodium falciparum W2 infected in type A rhesus-positive human erythrocytes assessed as [3H]hypoxanthine incorporation after 48 hrs by scintillation counting; type: functional
HepG2 = assay: Cytotoxicity against human HepG2 cells after 24 hrs by MTS assay; type: cell-based; conditions: HepG2, 24 h
Outline: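 Hep G2 cells were kept in RPMI 1640 with 10% FBS at 37 °C and 5% CO2. Wells held 50000 cells and received 1:2 serial dilutions of compound (DMSO stock diluted in medium) for 24 h. MTS reagent was then added for 2 h, absorbance was read at 490 nm, and IC50 was taken from response curves.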

[5] = Selectivity ratio of IC50 for human HepG2 cells to IC50 for chloroquine-sensitive Plasmodium falciparum 3D7A; type: ADME, cell-based; conditions: HepG2 cells versus Plasmodium falciparum 3D7A, read-out: Ratio IC50
Outline: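 Selectivity is the HepG2 IC50 divided by the P. falciparum IC50. For HepG2, 50000 cells per well in RPMI 1640 with 10% FBS were exposed to 1:2 serial dilutions for 24 h at 37 °C, 5% CO2. MTS was added for 2 h and absorbance read at 490 nm. Parasite IC50 came from the 48 h [3H]hypoxanthine assay.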

Streptococcus pneumoniae = assay: Antibacterial activity against Streptococcus pneumoniae isolate SP030 by broth microdilution method; type: functional
Outline: (§2)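 Standard broth microdilution MIC against macrolide-sensitive strains. For streptococci, 5% horse serum replaced lysed horse blood in the broth, and inocula were grown on Columbia agar with 5% sheep blood. S. aureus was grown on Mueller–Hinton agar.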

Streptococcus pyogenes = assay: Antibacterial activity against Streptococcus pyogenes isolate 3565 by broth microdilution method; type: functional; outline: as §2
Staphylococcus aureus = assay: Antibacterial activity against Staphylococcus aureus ATCC 13709 by broth microdilution method; type: functional; outline: as §2
[6] = Aqueous solubility of the compound at pH 4; type: physicochemical
[7] = Selectivity ratio of IC50 for human HepG2 cells to IC50 for chloroquine-sensitive Plasmodium falciparum 3D7A; conditions: HepG2 cells versus Plasmodium falciparum 3D7A

Compound | IC50 (Plasmodium falciparum [1]) | IC50 (Plasmodium falciparum [2]) | Ratio IC50 (Plasmodium falciparum [3]) | Ratio IC50 (Plasmodium falciparum [4]) | IC50 (HepG2) | selectivity ratio [5] | MIC (Streptococcus pneumoniae) | MIC (Streptococcus pyogenes) | MIC (Staphylococcus aureus) | solubility [6] | selectivity ratio [7]
CC[C@H]1OC(=O)[C@H](C)[C@@H](O[C@H]2C[C@@](C)(OC)[C@@H](O)[C@H](C)O2)[C@H](C)[C@@H](O[C@@H]2O[C@H](C)C[C@H](N(C)C)[C@H]2OCCCNCc2ccc3ccccc3n2)[C@](C)(O)C[C@@H](C)CN(C)[C@H](C)[C@@H](O)[C@]1(C)O | 227 nM | 55 nM | 3 | 3 | 30000 nM | 132 | > 64 µg/mL | > 64 µg/mL | > 64 µg/mL | > 10000 µg/mL | 132
CC[C@H]1OC(=O)[C@H](C)[C@@H](O[C@H]2C[C@@](C)(OC)[C@@H](O)[C@H](C)O2)[C@H](C)[C@@H](O[C@@H]2O[C@H](C)C[C@H](N(C)C)[C@H]2OCCCNc2ccnc3cc(Cl)ccc23)[C@](C)(O)C[C@@H](C)CN(C)[C@H](C)[C@@H](O)[C@]1(C)O | 21 nM | 10 nM | 3 | 3 | 45000 nM | 132 | 64 µg/mL (≈ 66.1 µM) | 64 µg/mL (≈ 66.1 µM) | > 64 µg/mL | > 10000 µg/mL | 132
CC[C@H]1OC(=O)[C@H](C)[C@@H](O)[C@H](C)[C@@H](O[C@@H]2O[C@H](C)C[C@H](N(C)C)[C@H]2OCCCNC(=O)CNc2ccnc3cc(Cl)ccc23)[C@](C)(O)C[C@@H](C)CN(C)[C@H](C)[C@@H](O)[C@]1(C)O | 138 nM | 84 nM | 3 | 3 | > 100000 nM | 132 | > 64 µg/mL | > 64 µg/mL | > 64 µg/mL | > 10000 µg/mL | 132
CC[C@H]1OC(=O)[C@H](C)[C@@H](O[C@H]2C[C@@](C)(OC)[C@@H](O)[C@H](C)O2)[C@H](C)[C@@H](O[C@@H]2O[C@H](C)C[C@H](N(C)C)[C@H]2OCCCN(C)Cc2ccnc3ccccc23)[C@](C)(O)C[C@@H](C)CN(C)[C@H](C)[C@@H](O)[C@]1(C)O | 248 nM | 49 nM | 3 | 3 | 45000 nM | 132 | > 64 µg/mL | > 64 µg/mL | > 64 µg/mL | > 10000 µg/mL | 132
CC[C@H]1OC(=O)[C@H](C)[C@@H](O)[C@H](C)[C@@H](O[C@@H]2O[C@H](C)C[C@H](N(C)C)[C@H]2OCCCNc2ccnc3cc(Cl)ccc23)[C@](C)(O)C[C@@H](C)CN(C)[C@H](C)[C@@H](O)[C@]1(C)O | 37 nM | 25 nM | 3 | 3 | 83000 nM | 132 | > 64 µg/mL | > 64 µg/mL | > 64 µg/mL | > 10000 µg/mL | 132
CC[C@H]1OC(=O)[C@H](C)[C@@H](O[C@H]2C[C@@](C)(OC)[C@@H](O)[C@H](C)O2)[C@H](C)[C@@H](O[C@@H]2O[C@H](C)C[C@H](N(C)C)[C@H]2OCCCN(C)Cc2cnc3ccccc3c2)[C@](C)(O)C[C@@H](C)CN(C)[C@H](C)[C@@H](O)[C@]1(C)O | 466 nM | 47 nM | 3 | 3 | 23000 nM | 49 | > 64 µg/mL | > 64 µg/mL | > 64 µg/mL | > 10000 µg/mL | 49
CCN(CC)CCCC(C)Nc1ccnc2cc(Cl)ccc12 (stereo not drawn) [CHLOROQUINE] |  |  |  |  |  |  | > 64 µg/mL | > 64 µg/mL | > 64 µg/mL |  | 
CC[C@H]1OC(=O)[C@H](C)[C@@H](O)[C@H](C)[C@@H](O[C@@H]2O[C@H](C)C[C@H](N(C)C)[C@H]2OCCCN(C)Cc2cnc3ccccc3c2)[C@](C)(O)C[C@@H](C)CN(C)[C@H](C)[C@@H](O)[C@]1(C)O | 1290 nM | 311 nM | 3 | 3 | > 100000 nM |  | > 64 µg/mL | > 64 µg/mL | > 64 µg/mL | > 10000 µg/mL | 
